Experimental findings from ChEMBL document CHEMBL1147872, “Syntheses of new tetrasubstituted thiophenes as novel anti-inflammatory agents” (Eur J Med Chem, 2007) are described below.

In brackets after ≈: the same amount, converted by molar mass.

Common to all, as to type: functional
The nature of assay [1]: Antioxidant activity assessed as nitric oxide radical scavenging activity at 0.1 ug/ml after 150 mins. An outline of the steps: (§1)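 Sodium nitroprusside (10 mmol) in PBS at physiological pH was incubated with sample at 25 °C for 150 min in a 3 ml reaction. Aliquots taken every 30 min were mixed 1:1 with Griess reagent (1% sulphanilamide, 0.1% naphthylethylenediamine in 2% H3PO4), and absorbance was read at 546 nm. Runs were done in triplicate, and % scavenging was calculated against the blank.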

A short description of assay [2]: Antioxidant activity assessed as nitric oxide radical scavenging activity at 0.2 ug/ml after 150 mins. A digest of the protocol: as §1
Assay [3] in a line: Antioxidant activity assessed as nitric oxide radical scavenging activity at 0.4 ug/ml after 150 mins. A digest of the protocol:
as §1

Assay [4] can be described thus: Antioxidant activity assessed as nitric oxide radical scavenging activity at 0.6 ug/ml after 150 mins. An outline of the steps:
as §1

The nature of assay [5]: Antioxidant activity assessed as nitric oxide radical scavenging activity at 0.8 ug/ml after 150 mins. An outline of the steps: as §1
The nature of assay [6]: Antioxidant activity assessed as nitric oxide radical scavenging activity at 1.0 ug/ml after 150 mins. A digest of the protocol: as §1
Assay [7] in a line: Antioxidant activity assessed as nitric oxide radical scavenging activity at 1.2 ug/ml after 150 mins. A digest of the protocol:
as §1

The nature of assay [8]: Inhibition of nitric oxide radical scavenging activity. An outline of the steps: as §1
In assay [9] the test system is Rattus norvegicus. In words: Antiinflammatory activity in Albino rat assessed as protection against carrageenan-induced hind paw oedema at 100 mg/kg, po after 3 hrs. A digest of the protocol:
(§2)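 Rats (150–250 g, either sex) were fasted 18 h and grouped in sixes. Compounds or standards were given orally as a suspension in 5% DMSO. After 1 h, 0.1 ml of 1% carrageenin was injected subplantar into the right hind paw. Paw volume was read by mercury plethysmometer at once and at 3 h. % protection = 100(1−Vt/Vc) versus vehicle.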
Background: Carrageenan injected into the paw causes an acute inflammation.

Another assay deals with Mus musculus. The assay can be described thus: Analgesic activity in Albino mouse assessed as protection against acetic acid-induced writhing at 10 mg/kg, ip within 30 mins. Conditions: route intraperitoneal. An outline of the steps: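 Mice (20–25 g, either sex) starved 16 h, six per group, given 10 mg/kg i.p.; vehicle control received 1% DMSO at 0.5 ml/100 g. After 1 h, 0.1 ml of 3% acetic acid was given. Writhes were counted over 30 min, and the group mean was expressed as % inhibition versus control. Student's t-test was used.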
In general terms: In writhing tests, fewer writhes than in controls are read as antinociception.

Assay [10] has as its system Rattus norvegicus. In words: Antiinflammatory activity in Albino rat assessed as protection against carrageenan-induced hind paw oedema at 10 mg/kg, po after 3 hrs. A digest of the protocol:
as §2

For assay [11], the system named is Rattus norvegicus. In words: Antiinflammatory activity in Albino rat assessed as protection against carrageenan-induced hind paw oedema at 20 mg/kg, po after 3 hrs. An outline of the steps:
as §2

The subject of assay [12] is Rattus norvegicus. The assay can be described thus: Antiinflammatory activity in Albino rat assessed as protection against carrageenan-induced hind paw oedema at 40 mg/kg, po after 3 hrs. A digest of the protocol: as §2
Assay [13] can be described thus: Antioxidant activity assessed as nitric oxide radical scavenging activity at 5 ug/ml after 150 mins. A digest of the protocol:
as §1

Assay [14] is described as follows: Antioxidant activity assessed as nitric oxide radical scavenging activity at 10 ug/ml after 150 mins. A digest of the protocol: as §1
Assay [15] can be described thus: Antioxidant activity assessed as nitric oxide radical scavenging activity at 15 ug/ml after 150 mins. A digest of the protocol:
as §1

A short description of assay [16]: Antioxidant activity assessed as nitric oxide radical scavenging activity at 20 ug/ml after 150 mins. An outline of the steps: as §1
Assay [17] is described as follows: Antioxidant activity assessed as nitric oxide radical scavenging activity at 25 ug/ml after 150 mins. An outline of the steps: as §1
Assay [18] is described as follows: Antioxidant activity assessed as nitric oxide radical scavenging activity at 30 ug/ml after 150 mins. A digest of the protocol:
as §1

Assay [19] can be described thus: Antioxidant activity assessed as nitric oxide radical scavenging activity at 35 ug/ml after 150 mins. An outline of the steps:
as §1

In the case of `O=C1O[C@H]([C@@H](O)CO)C(O)=C1O` [ASCORBIC ACID], the Activity in [1] stood at 2.98%; in assay [2], 11.5%; in assay [3], 29.5%; in assay [4] it was 39.3%; in assay [5], 41.6%; in assay [6], 58.3%. Further, the Activity in assay [7] was 70.2%. In [8], this compound displayed an IC50 of 0.52 µg/mL (≈ 2.95 µM).

For `Cc1cccc(Nc2ccccc2C(=O)O)c1C` [MEFENAMIC ACID], in the assay on Rattus norvegicus [9], the Activity is given as 39%.

As to `COC(=O)c1c(Nc2ccc(OC)cc2)sc(C(=O)c2ccc(OC)cc2)c1C`, the Activity was found to be 40% in the assay on Mus musculus; 71% in the assay on Rattus norvegicus [10]; 72% in the assay with Rattus norvegicus [11]; 76% in the assay with Rattus norvegicus [12]; 4.29% in [13]; 5.9% in [14]. In addition, the Activity in assay [15] turned out to be 7.8%; in assay [16], 12%; in [17], 15.4%; in assay [18] it was 20.5%; in assay [19], 25.1%. In [8], this compound gave an IC50 of 72.21 µg/mL (≈ 175 µM).

For the compound `COC(=O)c1c(Nc2ccccc2)sc(C(=O)c2ccc(C)cc2)c1C`, the Activity was 27% with Mus musculus; 43% in the assay on Rattus norvegicus [10]; 49% in the assay with Rattus norvegicus [11]; 53% with Rattus norvegicus [12]; 2.08% in assay [13]; 3.16% in assay [14]. In addition, the Activity in assay [15] is 4.59%; in [16] it was 6.06%; in [17] it was 8.16%; in assay [18] it was 9.35%; in assay [19], 10.2%. The compound further displayed an IC50 in assay [8] of 171.43 µg/mL (≈ 469 µM).

The term IC50 denotes the concentration needed to halve the response being measured. Read a high IC50 as a need for much substance.
